This passage reports MIC and Activity results from ChEMBL document CHEMBL4196135, “Helvolic Acid Derivatives with Antibacterial Activities against Streptococcus agalactiae from the Marine-Derived Fungus Aspergillus fumigatus HNMF0047” (2018).

A word on the MIC: it is the lowest concentration that inhibits growth of the organism.

Values after ≈ are worked out from the molar mass of the structure shown. Active and inactive are the calls of the source. The calls are words filed in the database; no cut-off is given here.

In one test the test system is Staphylococcus aureus. Kind of test: Antimicrobial activity against Staphylococcus aureus after 24 hrs by two-fold dilution method. It is filed as functional. The essentials: (§1)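 Two-fold serial dilution assay reporting MIC in μg/mL, run alongside Staphylococcus aureus, Escherichia coli, Bacillus subtilis and Streptococcus agalactiae. Tobramycin served as positive control.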

A further test concerns Streptococcus agalactiae. Briefly: Antimicrobial activity against Streptococcus agalactiae after 24 hrs by two-fold dilution method. It is filed as functional. The essentials:
as §1

The next test has as its system Bacillus subtilis. Briefly: Antimicrobial activity against Bacillus subtilis at 128 ug/ml after 24 hrs by two-fold dilution method. It is filed as functional, organism-based.
For a further test, the system named is Escherichia coli. Briefly: Antimicrobial activity against Escherichia coli at 128 ug/ml after 24 hrs by two-fold dilution method. It is filed as functional, organism-based.

On to `NC[C@H]1O[C@H](O[C@H]2[C@H](O)[C@@H](O[C@H]3O[C@H](CO)[C@@H](O)[C@H](N)[C@H]3O)[C@H](N)C[C@@H]2N)[C@H](N)C[C@@H]1O` [TOBRAMYCIN], for which the MIC against Staphylococcus aureus came to 1 µg/mL (≈ 2.14 µM); in the test with Streptococcus agalactiae it was 32 µg/mL (≈ 68.4 µM).

As to `CCC(=O)O[C@@H]1C(=O)[C@@]2(C)[C@@H](CC[C@H]3/C(=C(\CCC=C(C)C)C(=O)O)[C@@H](OC(C)=O)C[C@@]32C)[C@@]2(C)C=CC(=O)[C@@H](C)[C@H]12`, the result with Bacillus subtilis and in the test on Escherichia coli was inactive. Further, the MIC with Staphylococcus aureus was found to be 8 µg/mL (≈ 13.7 µM); in the test with Streptococcus agalactiae, 2 µg/mL (≈ 3.43 µM).

Consider `CC(=O)O[C@H]1C[C@@]2(C)[C@@H](CC[C@H]3[C@@]4(C)C=CC(=O)[C@@H](C)[C@@H]4[C@H](OC(C)=O)C(=O)[C@@]32C)/C1=C(\CCC=C(C)C)C(=O)O` [HELVOLIC ACID], for which the outcome with Bacillus subtilis and in the test with Escherichia coli was inactive. The MIC in the test on Staphylococcus aureus was found to be 16 µg/mL (≈ 28.1 µM); against Streptococcus agalactiae, 8 µg/mL (≈ 14.1 µM).

`CC(C)=CCCC1=C2[C@H](C[C@@]3(C)[C@H]2CC[C@H]2[C@@]4(C)C=CC(=O)[C@@H](C)[C@@H]4[C@H](O)C(=O)[C@@]23C)OC1=O`: the outcome in the test with Bacillus subtilis and with Escherichia coli was inactive. Also, the MIC against Staphylococcus aureus and against Streptococcus agalactiae was above 128 µg/mL in each case.

On to `CC(=O)O[C@@H]1C(=O)[C@@]2(C)[C@@H](CC[C@H]3C4=C(CCC=C(C)C)C(=O)O[C@H]4C[C@@]32C)[C@@]2(C)C=CC(=O)[C@@H](C)[C@H]12`, for which the outcome in the test on Bacillus subtilis and in the test with Escherichia coli was inactive. The MIC in the test with Staphylococcus aureus and in the test with Streptococcus agalactiae was above 128 µg/mL in each case.

For `CCC(=O)O[C@H]1C[C@@]2(C)[C@@H](CC[C@H]3[C@@]4(C)C=CC(=O)[C@@H](C)[C@@H]4[C@H](OC(C)=O)C(=O)[C@@]32C)/C1=C(\CCC=C(C)C)C(=O)O`, the result in the test with Bacillus subtilis and in the test with Escherichia coli was inactive. Further, the MIC in the test on Staphylococcus aureus and in the test on Streptococcus agalactiae was 16 µg/mL (≈ 27.5 µM) each time.

As for `CC(=O)O[C@H]1C[C@@]2(C)[C@@H](CC[C@H]3[C@@]4(C)C=CC(=O)[C@@H](C)[C@@H]4[C@H](OC(C)=O)C(=O)[C@@]32C)/C1=C1\CC[C@H](C(C)(C)O)OC1=O`, the result in the test with Bacillus subtilis and with Escherichia coli was inactive. Also, the MIC against Staphylococcus aureus and against Streptococcus agalactiae was above 128 µg/mL throughout.

Consider `CC(=O)O[C@@H]1C(=O)[C@@]2(C)[C@@H](CC[C@H]3C4=C(CCC=C(C)C)C(=O)O[C@H]4C[C@@]32C)[C@@]2(C)CCC(=O)[C@@H](C)[C@H]12`, for which the outcome in the test with Bacillus subtilis and in the test with Escherichia coli was inactive. Besides, the MIC against Staphylococcus aureus and with Streptococcus agalactiae was above 128 µg/mL throughout.

On to `CC(=O)O[C@H]1C[C@@]2(C)[C@@H](CC[C@H]3[C@@]4(C)C=CC(=O)[C@@H](C)[C@@H]4[C@H](OC(C)=O)C(=O)[C@@]32C)/C1=C1\CC[C@@H](C(C)(C)O)OC1=O`, for which the result in the test on Bacillus subtilis and in the test on Escherichia coli was inactive. For the same compound, the values for the MIC in the test on Staphylococcus aureus and in the test with Streptococcus agalactiae were above 128 µg/mL and 64 µg/mL (≈ 109 µM), respectively.

For the compound `CC(C)=CCCC1=C2[C@H](C[C@@]3(C)[C@H]2CC[C@H]2[C@@]4(C)CCC(=O)[C@@H](C)[C@@H]4[C@H](O)C(=O)[C@@]23C)OC1=O`, the result in the test on Bacillus subtilis and with Escherichia coli was inactive. In addition, the MIC in the test on Staphylococcus aureus and in the test with Streptococcus agalactiae was above 128 µg/mL each time.

`CCC(=O)O[C@@H]1C(=O)[C@@]2(C)[C@@H](CC[C@H]3C4=C(CCC=C(C)C)C(=O)O[C@H]4C[C@@]32C)[C@@]2(C)C=CC(=O)[C@@H](C)[C@H]12`: the outcome with Bacillus subtilis and in the test with Escherichia coli was inactive. Further, the MIC against Staphylococcus aureus and in the test with Streptococcus agalactiae was above 128 µg/mL throughout.
